The record followed here is ChEMBL document CHEMBL3217620, “Relative impact of 3- and 5-hydroxyl groups of cytosporone B on cancer cell viability” (Medchemcomm, 2013).

The source made the active and inactive calls. The calls are words filed in the database; no cut-off is given here.

Assay [1] has as its system LNCaP. Description: Cytotoxicity against human LNCAP cells at 20 uM after 72 hrs by MTT assay. Type of assay: functional. The procedure, abridged:
(§1)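 LNCaP cells at 5×10^3/well in RPMI-1640 with 10% FBS, attached 24 h. Treated 72 h with compound at 1–20 µM or DMSO alone (0.2% final). Viability by MTT per kit protocol. Points are means of six replicates ± SD; IC₅₀ interpolated from dose–response curves.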
On the technique in general: Formazan colour is commonly taken as a measure of viable cells.

For assay [2], the target named is Nuclear receptor subfamily 4immunitygroup A member 1 (Homo sapiens) (UniProt P22736). Description: Induction of translocation of NR4A1 from nucleus to cytoplasm in human H460 cells at 10 uM after 8 hrs by DAPI staining-based confocal microscopy relative to control. Type of assay: cell-based. The method in brief: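 Serum-starved H460 cells grown overnight on coverslips, treated 8 h with 10 µM compound or vehicle. Fixed (3.7% paraformaldehyde), permeabilized (0.3% Triton X-100, 10 min), blocked in 3% BSA. Stained with rabbit monoclonal anti-NR4A1 and Alexa Fluor 594 anti-rabbit IgG, nuclei with DAPI. Overlaid confocal images used to judge NR4A1 localization.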

Assay [3] can be described thus: Cytotoxicity against human H460 cells after 48 hrs by MTT assay. Type of assay: functional, cell-based. As to conditions: NCI-H460, 48 h.
For assay [4], the system named is NCI-H460. Description: Induction of apoptosis in human H460 cells assessed as chromatin condensation at 10 uM after 8 hrs by relative to control. It is filed as functional. The procedure, abridged: (§2)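 H460 cells in serum-free RPMI-1640 on coverslips, attached 12 h, given 10 μM compound for 8 h. Fixed in 3.7% paraformaldehyde, permeabilized in 0.3% Triton X-100/PBS, blocked in 3% BSA, DAPI-stained and viewed by fluorescence microscopy. Cells with nuclear fragmentation and/or chromatin condensation scored in 300-cell fields; mean of triplicates ± SD.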

Assay [5] relates to NCI-H460. Description: Induction of apoptosis in human H460 cells assessed as DNA fragmentation at 10 uM after 8 hrs by DAPI staining-based confocal microscopy relative to control. It is filed as functional. The method in brief: as §2
Assay [6] has as its system LNCaP. Description: Cytotoxicity against human LNCAP cells after 72 hrs. It is filed as functional, cell-based.
Assay [7] deals with NCI-H460. Description: Induction of apoptosis in human H460 cells assessed as PARP cleavage at 10 uM after 8 hrs by SDS-PAGE. Type of assay: functional, cell-based. The procedure, abridged:
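H460 cells in serum-free RPMI-1640, attached 12 h, then given 10 μM compound for 8 h. Lysed in Tris-HCl pH 7.9 buffer with NaCl, EDTA, Triton X-100 and protease inhibitors. Run on 12% SDS-PAGE, blotted to nitrocellulose, probed overnight at 4 °C with rabbit polyclonal anti-PARP, then HRP anti-rabbit IgG. ECL detection; β-actin reprobe as loading control.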

Assay [8] has as its system LNCaP. Description: Cytotoxicity against human LNCAP cells after 72 hrs by MTT assay. Type of assay: functional, cell-based. The method in brief: as §1
Assay [9] is described as follows: Cytotoxicity against human H460 cells assessed as cell viability at 10 uM after 72 hrs by MTT assay. It is filed as functional. The following applies: NCI-H460, 72 h, read-out: Activity. The method in brief: (§3)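 NCI-H460 NSCLC cells, […] exponentially growing cells/well, seeded and left overnight. Compound added at 0.1, 1.0 and 10 μM (vehicle DMSO, 0.1% final) in RPMI-1640 with 10% FBS for 72 h. MTT then added at 0.5 mg/mL for 4 h, formazan dissolved in DMSO, absorbance read at 490 nm.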

Assay [10] is described as follows: Cytotoxicity against human H460 cells after 72 hrs by MTT assay. The following applies: NCI-H460, 72 h. Type of assay: functional, cell-based. The method in brief: as §3
Assay [11] concerns the target Nuclear receptor subfamily 4immunitygroup A member 1 (Homo sapiens) (UniProt P22736). Description: Binding affinity to human recombinant N-terminal His6-tagged NR4A1 LBD expressed in Escherichia coli BL21 at 50 uM by NMR spectroscopy.
Assay [12] in a line: Cytotoxicity against human H460 cells at 20 uM after 72 hrs by MTT assay. It is filed as functional. The following applies: NCI-H460, 72 h.
Assay [13] concerns BGC-823. Description: Induction of apoptosis in human BGC823 cells assessed as procaspase9 cleavage at 15.5 uM after 48 hrs. It is filed as functional.
Assay [14] has as its system BGC-823. Description: Induction of apoptosis in human BGC823 cells assessed as mitochondrial cytochrome c release at 15.5 uM after 48 hrs. Type of assay: functional.
For assay [15], the target named is Nuclear receptor subfamily 4immunitygroup A member 1 (Homo sapiens) (UniProt P22736). Description: Binding affinity to human recombinant N-terminal His6-tagged NR4A1 LBD expressed in Escherichia coli BL21 at 100 uM by NMR spectroscopy.
Assay [16] concerns BGC-823. Description: Induction of apoptosis in human BGC823 cells assessed as nuclear DNA condensation at 15.5 uM after 48 hrs. Type of assay: functional.
For assay [17], the target named is Nuclear receptor subfamily 4immunitygroup A member 1 (Homo sapiens) (UniProt P22736). Description: Binding affinity to NR4A1 (unknown origin) at 0.1 uM by luciferase reporter gene assay relative to control.
Assay [18] shares this target. Description: Binding affinity to human recombinant N-terminal His6-tagged NR4A1 LBD expressed in Escherichia coli BL21 by isothermal titration calorimetry. On the technique in general: ITC needs no label: the signal is the heat of the interaction.

Nuclear receptor subfamily 4immunitygroup A member 1 (Homo sapiens), sequence (P22736 whole entry, the tested form may be a part): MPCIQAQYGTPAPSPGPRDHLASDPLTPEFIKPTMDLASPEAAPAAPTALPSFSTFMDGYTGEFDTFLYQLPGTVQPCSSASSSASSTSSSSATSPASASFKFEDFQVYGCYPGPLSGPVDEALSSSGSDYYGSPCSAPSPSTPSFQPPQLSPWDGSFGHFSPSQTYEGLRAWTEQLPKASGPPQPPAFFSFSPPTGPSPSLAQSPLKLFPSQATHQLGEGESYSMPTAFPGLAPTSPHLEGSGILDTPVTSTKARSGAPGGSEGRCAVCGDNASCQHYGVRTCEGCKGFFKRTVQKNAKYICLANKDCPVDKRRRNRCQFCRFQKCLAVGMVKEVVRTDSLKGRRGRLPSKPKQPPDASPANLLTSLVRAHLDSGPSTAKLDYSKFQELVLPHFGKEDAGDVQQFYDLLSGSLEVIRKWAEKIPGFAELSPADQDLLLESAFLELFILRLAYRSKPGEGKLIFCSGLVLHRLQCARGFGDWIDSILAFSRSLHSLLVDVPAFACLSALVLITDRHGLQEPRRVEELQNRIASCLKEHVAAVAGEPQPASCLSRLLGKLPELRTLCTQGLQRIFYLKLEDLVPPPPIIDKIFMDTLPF

For orientation: inhibition means how much of the control response was suppressed. A higher inhibition goes with a strong effect. As a reminder, the IC50 is the point on the concentration scale where inhibition reaches its midpoint. A lower IC50 goes with higher potency. As to `FC(F)(F)c1ccc(C(c2c[nH]c3ccccc23)c2c[nH]c3ccccc23)cc1`, the inhibition at 20 µM in assay [1] was determined as 97%. Moreover, the result in assay [2] and in assay [7] was Active. For the same molecule, the IC50 in [3] came to 7.7 µM; in [6], 5 µM; in assay [8], 9.7 µM; in assay [10], 4.6 µM. The “fold change (FC)” value in [4] and in assay [5] was 3.7 each time. In [9], the viability at 10 µM amounted to 90%.

For the molecule `CCCCCCCC(=O)c1c(O)cc(OC)cc1CC(=O)OCC`, the values for the inhibition at 20 µM in assay [1] and in assay [12] were 80% and 75%, respectively. The outcome in assay [2], in assay [11] and in assay [7] was Active. In addition, the “fold change (FC)” value in [4] and in assay [5] was 5.1 throughout. The half-inhibitory concentration (IC50) in assay [8] is 11.4 µM; in assay [10], 15.9 µM. The viability at 10 µM in assay [9] amounted to 22%.

For `CCCCCCCC(=O)c1c(O)cc(O)cc1CC(=O)OCC` [CYTOSPORONE B], the inhibition at 20 µM was determined as 76% in [1] and 88% in [12]. Besides, the outcome in [2], in assay [15] and in assay [7] was Active. Further, the Activity in [13], in assay [14] and in assay [16] was 63% throughout. The “fold change (FC)” value in [4] and in assay [5] was 4.4 in each case. Moreover, the results for the IC50 in assay [8] and in assay [10] were 13.4 µM and 15.3 µM, respectively. The viability at 10 µM in assay [9] amounted to 50%. The Ratio in assay [17] worked out at 12.5.

Turning to `CCCCCCCC(=O)c1c(CC(=O)OCC)cc(OC)cc1OC`, the inhibition at 20 µM in assay [1] was determined as 14%; in assay [12], 11%. Further, the outcome in assay [2], in assay [18] and in assay [11] was inactive. In assay [7], the result was Active. In addition, in assay [9], the viability at 10 µM was 24%. In assay [10], this molecule registered an IC50 of over 20 µM.
